Laboratory results taken from publication PMC4987221 (Bioorganic & medicinal chemistry letters, 2016).

Key:
hM4 = target: T1, hM4 (Homo sapiens, UniProt P08173); assay type: cell-based
T1 sequence (P08173 1-479): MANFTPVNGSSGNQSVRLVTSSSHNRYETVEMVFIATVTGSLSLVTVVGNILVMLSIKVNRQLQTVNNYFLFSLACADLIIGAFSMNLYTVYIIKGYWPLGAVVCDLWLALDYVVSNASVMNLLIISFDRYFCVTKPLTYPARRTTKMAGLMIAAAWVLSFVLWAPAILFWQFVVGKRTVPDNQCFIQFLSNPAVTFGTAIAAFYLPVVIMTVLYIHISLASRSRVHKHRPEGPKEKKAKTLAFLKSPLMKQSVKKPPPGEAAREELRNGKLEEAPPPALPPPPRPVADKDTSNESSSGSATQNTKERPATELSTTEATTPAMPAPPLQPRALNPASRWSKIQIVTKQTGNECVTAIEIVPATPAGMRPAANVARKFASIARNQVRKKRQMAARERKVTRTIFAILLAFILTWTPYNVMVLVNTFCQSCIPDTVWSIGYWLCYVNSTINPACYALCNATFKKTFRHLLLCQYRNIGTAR
Procedure, shortened: (§1)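 Functional calcium mobilization in CHO cells expressing M4 with the Gqi5 chimeric G protein (human M4 for line 2, rat M4 for line 3). The test compound was added with a fixed EC20 acetylcholine concentration, and efficacy was expressed as % of the maximal acetylcholine response. For the screening hit, DMSO stock from the screening source plates was used. Values are means of three independent experiments, each run in triplicate.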

[1] = Hepatic microsomal intrinsic clearance, human; assay type: in vitro ADME
Procedure, shortened: (§2)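 Intrinsic clearance was measured in hepatic microsomes (human for line 4, rat for line 5), and predicted hepatic clearance was calculated from the microsomal CLint. Data come from a single experiment run in triplicate.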

human M1 = target: T2, human M1 (Homo sapiens, UniProt P11229); test: Built-in HTS counterscreen, human M1; assay type: cell-based
T2 sequence (P11229 1-460): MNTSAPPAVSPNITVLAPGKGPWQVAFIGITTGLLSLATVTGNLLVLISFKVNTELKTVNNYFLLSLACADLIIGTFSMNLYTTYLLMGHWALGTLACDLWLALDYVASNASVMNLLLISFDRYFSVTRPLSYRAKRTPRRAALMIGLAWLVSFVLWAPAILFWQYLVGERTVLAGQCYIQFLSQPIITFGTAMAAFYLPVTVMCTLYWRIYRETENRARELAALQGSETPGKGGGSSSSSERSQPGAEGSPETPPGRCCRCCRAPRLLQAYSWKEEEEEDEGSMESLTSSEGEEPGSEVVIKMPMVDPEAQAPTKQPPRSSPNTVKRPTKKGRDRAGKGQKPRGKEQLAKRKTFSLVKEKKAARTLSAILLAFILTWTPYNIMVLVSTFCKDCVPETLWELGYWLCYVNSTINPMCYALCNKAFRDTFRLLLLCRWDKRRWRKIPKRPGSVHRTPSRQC

rM4 = target: T3, rM4 (Rattus norvegicus, UniProt P08485); assay type: cell-based; details: unit not given
T3 sequence (P08485 1-478): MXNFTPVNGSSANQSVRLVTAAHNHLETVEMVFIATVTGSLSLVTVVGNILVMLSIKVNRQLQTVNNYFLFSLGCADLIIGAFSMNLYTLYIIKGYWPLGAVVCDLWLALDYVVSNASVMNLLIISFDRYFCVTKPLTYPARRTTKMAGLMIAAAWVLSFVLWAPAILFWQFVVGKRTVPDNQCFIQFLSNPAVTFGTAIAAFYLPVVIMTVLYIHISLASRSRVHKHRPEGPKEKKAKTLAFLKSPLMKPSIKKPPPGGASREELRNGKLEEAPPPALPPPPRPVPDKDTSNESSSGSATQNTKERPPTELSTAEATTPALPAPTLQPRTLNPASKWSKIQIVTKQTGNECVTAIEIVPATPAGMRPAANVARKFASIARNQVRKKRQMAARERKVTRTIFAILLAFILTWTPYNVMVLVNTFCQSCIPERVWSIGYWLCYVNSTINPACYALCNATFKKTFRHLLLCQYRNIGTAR
Procedure, shortened: as §1

human M5 = target: T4, human M5 (Homo sapiens, UniProt P08912); test: Built-in HTS counterscreen, human M5; assay type: cell-based
T4 sequence (P08912 1-532): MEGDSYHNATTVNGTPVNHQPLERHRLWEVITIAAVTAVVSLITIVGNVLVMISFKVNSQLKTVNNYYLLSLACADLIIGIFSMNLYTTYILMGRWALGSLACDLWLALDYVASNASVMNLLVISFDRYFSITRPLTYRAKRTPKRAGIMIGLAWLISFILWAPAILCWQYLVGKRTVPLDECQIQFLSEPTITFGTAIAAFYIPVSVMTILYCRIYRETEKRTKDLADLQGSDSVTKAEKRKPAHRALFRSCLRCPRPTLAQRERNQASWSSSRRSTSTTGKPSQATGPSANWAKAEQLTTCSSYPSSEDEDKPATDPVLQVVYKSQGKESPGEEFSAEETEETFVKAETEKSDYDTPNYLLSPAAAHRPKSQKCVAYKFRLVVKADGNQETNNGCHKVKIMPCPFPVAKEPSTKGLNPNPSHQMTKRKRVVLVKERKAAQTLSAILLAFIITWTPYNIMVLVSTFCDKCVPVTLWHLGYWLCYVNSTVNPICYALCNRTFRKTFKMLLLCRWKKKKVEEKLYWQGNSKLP

[2] = Hepatic microsomal intrinsic clearance, rat; assay type: in vitro ADME; details: for predicted hepatic clearance rCLhep: rat, from microsomal CLint
Procedure, shortened: as §2

[3] = Metabolite identification in human cryopreserved hepatocytes; assay type: in vitro ADME; details: secondary alcohol 18 as the single major metabolite
[4] = human hepatic microsomes, in words
[5] = rat hepatic microsomes, in words

## Cc1nc2sc(C(=O)c3ccccc3)c(N)c2c(C)c1C [Cpd 7]
hM4; HTS hit, using DMSO stock from the source plates
  human M4 % ACh Max: 76%
hM4; unit not given
  hM4 ACh Max: 76.8±4.1
[1]; [4]
  in vitro intrinsic clearance (CLint): very high
  predicted hepatic clearance (CLhep): near hepatic blood flow rates
Human M1
  activity on human M1: inactive
rM4
  rM4 ACh Max: 80.5±6.3
Human M5
  activity on human M5: inactive
[2]; [5]
  in vitro intrinsic clearance (CLint): very high
  predicted hepatic clearance (CLhep): near hepatic blood flow rates

## Cc1cc(C)c2c(N)c(C(=O)c3ccncc3)sc2n1 [Cpd 12f]
[3]
  metabolism route (Met ID): rapid, and near quantitative, reductive metabolism

## Cc1cc(C)c2c(N)c(C(=O)CCc3ccncc3)sc2n1 [Cpd 19]
[1]; human, from microsomal CLint
  predicted hepatic clearance hCLhep: 18 mL/min/kg
[2]
  predicted hepatic clearance rCLhep: 62 mL/min/kg

## COc1ccc(CCC(=O)c2sc3nnc(C)c(C)c3c2N)cc1F [Cpd 20]
[2]
  predicted hepatic clearance rCLhep: 62 mL/min/kg
